Activity calls are given as the source filed them. The calls are words filed in the database; no cut-off is given here.
Assays:
[1] = target: T1, 72 kDa type IV collagenase (Homo sapiens, UniProt P08253); test: Inhibition of recombinant human MMP2 using thiopeptide as substrate preincubated for 30 mins followed by substrate addition and measured every mins for 20 min by colorimetric assay
Target sequence in this assay (P08253 whole entry): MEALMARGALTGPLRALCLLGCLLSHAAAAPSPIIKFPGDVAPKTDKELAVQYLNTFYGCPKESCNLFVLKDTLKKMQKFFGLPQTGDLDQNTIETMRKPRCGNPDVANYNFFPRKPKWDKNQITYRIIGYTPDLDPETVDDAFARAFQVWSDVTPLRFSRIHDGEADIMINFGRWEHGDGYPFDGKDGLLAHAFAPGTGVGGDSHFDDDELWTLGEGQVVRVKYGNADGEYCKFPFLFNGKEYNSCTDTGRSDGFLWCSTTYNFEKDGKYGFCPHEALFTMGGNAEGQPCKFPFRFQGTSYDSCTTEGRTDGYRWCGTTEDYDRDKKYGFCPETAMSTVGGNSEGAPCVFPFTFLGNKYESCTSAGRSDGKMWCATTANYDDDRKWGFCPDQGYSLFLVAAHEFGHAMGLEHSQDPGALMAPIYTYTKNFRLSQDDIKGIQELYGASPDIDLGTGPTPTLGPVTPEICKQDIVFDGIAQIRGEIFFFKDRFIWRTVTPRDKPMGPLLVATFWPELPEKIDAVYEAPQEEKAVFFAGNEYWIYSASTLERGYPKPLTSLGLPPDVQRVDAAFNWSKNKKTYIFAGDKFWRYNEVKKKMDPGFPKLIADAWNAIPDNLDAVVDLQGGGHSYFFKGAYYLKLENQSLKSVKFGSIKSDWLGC

[2] = target: T2, Matrix metalloproteinase-9 (Homo sapiens, UniProt P14780); test: Inhibition of recombinant human MMP9 using thiopeptide as substrate preincubated for 30 mins followed by substrate addition and measured every min for 20 mins by colorimetric assay
[3] = target: T1, 72 kDa type IV collagenase; test: Inhibition of recombinant human MMP2 at 10 uM using thiopeptide as substrate preincubated for 30 mins followed by substrate addition and measured every min for 20 mins by colorimetric assay relative to control
Outline: (§1)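 Colorimetric kit assay: human recombinant enzyme plus inhibitor in assay buffer for 30 min at 37 °C, then chromogenic MMP substrate added; A412 recorded each minute over 20 min. Enzyme-free blanks and inhibitor-free controls included.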
Target sequence in this assay (P08253 110-660 limits assumed): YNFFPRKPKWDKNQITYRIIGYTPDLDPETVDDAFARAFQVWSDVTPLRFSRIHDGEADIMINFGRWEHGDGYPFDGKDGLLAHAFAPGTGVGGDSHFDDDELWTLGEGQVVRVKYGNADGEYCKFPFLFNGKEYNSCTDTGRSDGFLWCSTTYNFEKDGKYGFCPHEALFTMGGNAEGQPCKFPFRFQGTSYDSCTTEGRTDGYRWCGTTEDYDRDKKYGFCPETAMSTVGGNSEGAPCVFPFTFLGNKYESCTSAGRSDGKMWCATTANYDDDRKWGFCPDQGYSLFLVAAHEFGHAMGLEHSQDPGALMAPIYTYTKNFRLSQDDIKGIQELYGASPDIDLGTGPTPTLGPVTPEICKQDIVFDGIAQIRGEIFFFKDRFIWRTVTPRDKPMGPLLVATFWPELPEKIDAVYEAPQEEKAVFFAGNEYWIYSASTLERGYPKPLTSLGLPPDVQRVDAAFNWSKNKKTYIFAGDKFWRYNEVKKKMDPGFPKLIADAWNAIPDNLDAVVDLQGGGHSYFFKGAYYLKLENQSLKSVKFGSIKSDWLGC

[4] = target: T2, Matrix metalloproteinase-9; test: Inhibition of recombinant human MMP9 at 10 uM using thiopeptide as substrate preincubated for 30 mins followed by substrate addition and measured every min for 20 mins by colorimetric assay relative to control; outline: as §1
KG-1 = test: Antiproliferative activity against human KG1 cells assessed as reduction in cell viability incubated for 48 hrs by MTT assay; assay type: functional, cell-based; settings: KG-1, 48 h
Outline: (§2)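 Cells grown in RPMI1640 with 10% FBS at 37°C, 5% CO2; seeded at 4000-5000 cells/well for 8 h, then exposed to a range of compound concentrations for 48 h. MTT added for 4 h, formazan dissolved in DMSO, absorbance at 570 nm; IC50 calculated from inhibition ratios.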

A549 [5] = test: Antiproliferative activity against human A549 cells assessed as reduction in cell viability incubated for 48 hrs by MTT assay; assay type: functional, cell-based; settings: A549, 48 h; outline: as §2
K562 = test: Antiproliferative activity against human K562 cells assessed as reduction in cell viability incubated for 48 hrs by MTT assay; assay type: functional, cell-based; settings: K562, 48 h; outline: as §2
MCF7 = test: Antiproliferative activity against human MCF7 cells assessed as reduction in cell viability incubated for 48 hrs by MTT assay; assay type: functional, cell-based; settings: MCF7, 48 h; outline: as §2
PC-3 = test: Antiproliferative activity against human PC3 cells assessed as reduction in cell viability incubated for 48 hrs by MTT assay; assay type: functional, cell-based; settings: PC-3, 48 h; outline: as §2
HL-60 = test: Antiproliferative activity against human HL60 cells assessed as reduction in cell viability incubated for 48 hrs by MTT assay; assay type: functional, cell-based; settings: HL-60, 48 h; outline: as §2
HUVEC = test: Cytotoxicity against HUVEC assessed as reduction in cell viability incubated for 48 hrs by MTT assay; assay type: cell-based; settings: Homo sapiens; outline: as §2
A549 [6] = test: Inhibition of cell invasion in human A549 cells at 1 to 10 uM incubated for 24 hrs by crystal violet staining based matrigel migration assay; assay type: functional
Outline: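 As the migration setup but membrane precoated with matrigel (1:10 diluted) for 2 h at 37°C: A549 pretreated 24 h at 1, 5, 10 µM, 30,000 cells in serum-free medium above, 10% FBS below, 24 h, then fixing, 0.1% crystal violet staining and counting. Three repeats, mean ± SEM.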

T2 sequence (P14780 whole entry): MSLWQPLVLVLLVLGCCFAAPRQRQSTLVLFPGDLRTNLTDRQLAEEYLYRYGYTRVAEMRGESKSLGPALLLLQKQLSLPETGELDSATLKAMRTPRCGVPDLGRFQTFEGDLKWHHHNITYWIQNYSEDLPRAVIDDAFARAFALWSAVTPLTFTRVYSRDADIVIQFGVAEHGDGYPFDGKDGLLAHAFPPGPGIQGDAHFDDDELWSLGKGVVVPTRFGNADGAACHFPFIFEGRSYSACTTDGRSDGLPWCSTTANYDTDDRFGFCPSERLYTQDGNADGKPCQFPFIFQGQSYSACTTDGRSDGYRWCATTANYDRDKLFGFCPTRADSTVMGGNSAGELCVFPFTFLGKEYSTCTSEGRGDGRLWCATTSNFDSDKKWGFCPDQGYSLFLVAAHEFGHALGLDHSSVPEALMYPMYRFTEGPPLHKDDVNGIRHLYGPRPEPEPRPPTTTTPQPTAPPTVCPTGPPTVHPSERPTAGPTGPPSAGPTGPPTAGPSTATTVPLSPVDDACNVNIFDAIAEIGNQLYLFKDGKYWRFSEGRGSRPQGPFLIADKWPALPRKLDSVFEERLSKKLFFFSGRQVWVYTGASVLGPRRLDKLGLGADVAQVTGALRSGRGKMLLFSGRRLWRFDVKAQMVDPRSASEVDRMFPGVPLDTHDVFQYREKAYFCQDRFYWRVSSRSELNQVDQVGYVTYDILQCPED

SMILES | IC50 [1] [µM] | IC50 [2] [µM] | inhibition [3] [%] | inhibition [4] [%] | IC50 (KG-1) [µM] | IC50 (A549 [5]) [µM] | IC50 (K562) [µM] | IC50 (MCF7) [µM] | IC50 (PC-3) [µM] | IC50 (HL-60) [µM] | IC50 (HUVEC) [µM] | inhibition (A549 [6])
O=C(CCCCN1C(=O)c2ccccc2S1(=O)=O)Nc1ccc(O)c2ncccc12 | > 10 | > 10 |  |  |  |  |  |  |  |  |  | 
Cc1nc2ccccc2n1CCCCCC(=O)Nc1ccc(O)c2ncccc12 | > 10 | > 10 | 38.9 |  |  |  |  |  |  |  |  | 
O=C(CCCCCCNCc1ccc(O)c2ncccc12)Nc1ccccc1 | > 10 | > 10 | 53.8 | 28.8 |  |  |  |  |  |  |  | 
O=C(CCNCc1ccc(O)c2ncccc12)Nc1ccccc1 | > 10 | > 10 |  | 9.8 |  |  |  |  |  |  |  | 
Cc1nc2ccccc2n1CCCC(=O)Nc1ccc(O)c2ncccc12 | > 10 | > 10 | 46.9 |  |  |  |  |  |  |  |  | 
CC1(C)SCCN(S(=O)(=O)c2ccc(Oc3ccncc3)cc2)[C@H]1C(=O)NO [PRINOMASTAT] |  |  |  |  | > 500 | > 500 | > 500 | > 500 | > 500 | > 500 | > 500 | Active
O=C(CCNCc1cc(Cl)c2cccnc2c1O)Nc1ccccc1 | 3.3 | 3.5 | 100 | 98.9 | 1.1 | 9.7 | 1.7 | 13 | 1.9 | 1.3 | > 50 | 
O=C(CCCNCc1ccc(O)c2ncccc12)Nc1ccccc1 | 5.7 | 5.1 | 54.5 | 83.9 |  |  |  |  |  |  |  | 
O=C(CCCCCN1C(=O)c2ccccc2S1(=O)=O)Nc1ccc(O)c2ncccc12 | > 10 | > 10 |  | 24.3 |  |  |  |  |  |  |  | 
O=C(CCCCNCc1ccc(O)c2ncccc12)Nc1ccccc1 | > 10 | > 10 |  | 36.5 |  |  |  |  |  |  |  | 
Cc1[nH]c2ccccc2c1CCNC(=O)CCNCc1ccc(O)c2ncccc12 | > 10 | > 10 | 49.8 | 11.3 |  |  |  |  |  |  |  | 
Cc1nc2ccccc2n1CCC(=O)Nc1ccc(O)c2ncccc12 | > 10 | > 10 |  |  |  |  |  |  |  |  |  | 
O=C(CCCCNCc1cc(Cl)c2cccnc2c1O)Nc1ccccc1 | 3 | 3.6 | 100 | 99.9 | 1.6 | 13 | 2.9 | 7.4 | 8.4 | 1.9 | > 50 | 
Cc1[nH]c2ccccc2c1CCNC(=O)CCCCCNCc1cc(Cl)c2cccnc2c1O | 3.6 | 1.7 | 100 | 77.1 | 4.7 | > 25 | 4.2 | 12 | > 25 | 2.6 | > 50 | 
Cc1[nH]c2ccccc2c1CCNC(=O)CNCc1cc(Cl)c2cccnc2c1O | 8.8 | > 10 | 59.5 | 35.2 |  |  |  |  |  |  |  | 
O=C(CCN1C(=O)c2ccccc2S1(=O)=O)Nc1ccc(O)c2ncccc12 | > 10 | > 10 |  |  |  |  |  |  |  |  |  | 
CN(CCC(=O)Nc1ccc(O)c2ncccc12)c1ccccc1 | > 10 | > 10 |  |  |  |  |  |  |  |  |  | 
Cc1[nH]c2ccccc2c1CCNC(=O)CCNCc1cc(Cl)c2cccnc2c1O | > 10 | > 10 |  | 73.9 |  |  |  |  |  |  |  | 
O=C(CCCNCc1cc(Cl)c2cccnc2c1O)Nc1ccccc1 | 3.8 | 3.2 | 100 | 100 | 1.6 | 17 | 1.9 | 9 | 7.7 | 1.9 | > 50 | 
O=C(CCCN1C(=O)c2ccccc2S1(=O)=O)Nc1ccc(O)c2ncccc12 | > 10 | > 10 | 50.1 |  |  |  |  |  |  |  |  | 
Cc1nc2ccccc2n1CCCCC(=O)Nc1ccc(O)c2ncccc12 | > 10 | > 10 |  |  |  |  |  |  |  |  |  | 
Cc1[nH]c2ccccc2c1CCNC(=O)CCCNCc1ccc(O)c2ncccc12 | > 10 | > 10 | 44.8 | 12.3 |  |  |  |  |  |  |  | 
Cc1[nH]c2ccccc2c1CCNC(=O)CCCCNCc1cc(Cl)c2cccnc2c1O | 7.6 | 3.1 | 67.8 | 100 |  |  |  |  |  |  |  | 
O=C(CNCc1cc(Cl)c2cccnc2c1O)Nc1ccccc1 | 3.2 | 2.1 | 95.8 | 78.8 | 2.3 | 7.4 | 2.9 | 13 | 10 | > 5 | > 50 | 
O=C(CCCCCNCc1ccc(O)c2ncccc12)Nc1ccccc1 | 8.8 | 6 | 56 | 55 |  |  |  |  |  |  |  | 
COc1ccc(S(=O)(=O)N(CC(=O)NO)CC(C)C)cc1 | 0.0091 | 0.0088 |  |  | 52 | 96 | 143 | 187 | 52 | 29 | > 250 | Active
CN(CCCC(=O)Nc1ccc(O)c2ncccc12)c1ccccc1 | > 10 | > 10 |  |  |  |  |  |  |  |  |  | 
Cc1[nH]c2ccccc2c1CCNC(=O)CCCCNCc1ccc(O)c2ncccc12 | 8.8 | 5.3 | 61 | 67.8 |  |  |  |  |  |  |  | 
O=C(CNCc1ccc(O)c2ncccc12)Nc1ccccc1 | > 10 | > 10 |  | 42.9 |  |  |  |  |  |  |  | 
